Data: ChEMBL document CHEMBL3862015, “Synthesis and biological evaluation of furocoumarin derivatives on melanin synthesis in murine B16 cells for the treatment of vitiligo” (2016)
The source made the active and inactive calls. The calls are words filed in the database; no cut-off is given here.

Test system: B16-F10
Test: Induction of melanin synthesis in mouse B16F10 cells at 50 uM after 48 hrs by spectrophotometric analysis relative to control
Format: functional
Procedure, shortened: (§1)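 B16F10 cells in DMEM with 10% heat-inactivated FBS, penicillin/streptomycin, 37 °C, 5% CO2; 5 × 10^5 cells per well, allowed 24 h, then fresh medium with compound for 48 h. Cells washed in cold PBS, lysed in RIPA on ice 40 min, spun 10,000g 20 min; pellet dissolved in 1 M NaOH, 60 °C 2 h, A405, normalised to protein. Three experiments in duplicate.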

SMILES | Activity
O=c1ccc2cc3ccoc3cc2o1 | Active
O=c1ccc2ccc3occc3c2o1 | Active
Cc1coc2cc3oc(=O)ccc3cc12 | Active
O=c1ccc2cc3c(-c4ccccc4)coc3cc2o1 | Active
O=c1cc(CO)c2cc3c(cc2o1)oc1ccccc13 | Active
Cc1cc(=O)oc2cc3occ(-c4ccccc4)c3cc12 | Active
Cc1oc2ccc3c(C)cc(=O)oc3c2c1C | Active
O=c1ccc2ccc3oc4c(c3c2o1)CCCC4 | Active
Cc1cc(=O)oc2c1ccc1occ(C)c12 | Active
Cc1cc(=O)oc2cc3oc4c(c3cc12)CCCC4 | Active
Cc1oc2ccc3ccc(=O)oc3c2c1C | Active
Cc1oc2cc3oc(=O)ccc3cc2c1C | Active
Cc1ccc(C(=O)OCc2cc(=O)oc3cc4oc5ccccc5c4cc23)cc1 | 313.1%
Cc1coc2ccc3ccc(=O)oc3c12 | Active
O=c1ccc2cc3c4c(oc3cc2o1)CCCC4 | Active
O=Cc1cc(=O)oc2cc3oc4ccccc4c3cc12 | Active
Cc1ccccc1/N=C/c1cc(=O)oc2cc3oc4ccccc4c3cc12 | 350.5%
COc1c2occc2cc2ccc(=O)oc12 [METHOXSALEN] | 114.5%
Cc1cc(=O)oc2c1ccc1occc12 | Active
Cc1oc2cc3oc(=O)cc(C)c3cc2c1C | Active
Cc1coc2cc3oc(=O)cc(C)c3cc12 | Active

Test system: B16-F10
Test: Induction of melanin synthesis in mouse B16F10 cells at 50 uM after 48 hrs by spectrophotometric analysis relative to 8-MOP
Format: functional
Procedure, shortened: as §1

SMILES | fold change (FC)
Cc1ccc(C(=O)OCc2cc(=O)oc3cc4oc5ccccc5c4cc23)cc1 | 3
Cc1ccccc1/N=C/c1cc(=O)oc2cc3oc4ccccc4c3cc12 | 3
